≈ marks a conversion by molar mass, not a printed value. Calls of active or inactive are those of the source. No cut-off for these calls is given here.
What was measured:
Klebsiella pneumoniae [1] = assay: Binding affinity to OXA-48 in Klebsiella pneumoniae assessed as ezyme-compound adduct formation from loss of catechol group with increase in mass at 1:100 ezyme-compound ratio using nitrocefin as substrate at pH 7 and 25 degree C by MALDI-TOF MS analysis
Method in brief: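 OXA-48 from K. pneumoniae incubated with ligand at 1:100 enzyme/inhibitor molar ratio in 50 mM Tris-HCl, 150 mM NaCl, 1 mM EDTA pH 7.0, 25 °C, 30 min; activity followed on aliquots by nitrocefin hydrolysis (482 nm) in phosphate/bicarbonate pH 7.4; samples then washed with 5 mM ammonium bicarbonate by ultrafiltration, freeze-dried, analysed by MALDI-TOF; triplicate.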

[2] = target: Beta-lactamase OXA-23 (Acinetobacter baumannii) (UniProt Q9L4P2); assay: (§1) Inhibition of OXA-23 in carbapenem-resistant Acinetobacter baumannii ATCC 17978 transfected with pET-RA-KmR plasmid encoding rifampicin and kanamycin resistance assessed as potentiation of imipenem-induced antibacterial activity by measuring imipenem MIC at 16 ug/mL in Mueller-Hinton broth by CLSI protocol based method (reference value: 8 ug/mL)
Method in brief: (§2)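 MIC of the reporter antibiotic measured by CLSI broth microdilution in Mueller-Hinton II broth, with and without inhibitor at 16 µg mL-1. Reporters were ampicillin for class A (TEM-1, CTX-M-2), ceftazidime for class C (CMY-2, DHA-1) and imipenem for class D (OXA-23, OXA-24/40, OXA-48). MIC is the lowest concentration with no visible growth, mean of three independent replicates. Strains were grown in LB at 37 °C, with kanamycin or ampicillin at 50 mg L-1 where needed.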

[3] = system: Acinetobacter baumannii ATCC 17978; assay: as §1, with “of OXA-24/40” for “of OXA-23”, “value: 64” for “value: 8”; method in brief: as §2
Klebsiella pneumoniae [4] = assay: Inhibition of OXA-48 in beta-lactam-resistant Klebsiella pneumoniae assessed as potentiation of imipenem-induced antibacterial activity by measuring imipenem MIC at 16 ug/mL in Mueller-Hinton broth by CLSI protocol based method (reference value: 64 ug/mL); method in brief: as §2
[5] = target: Beta-lactamase TEM-1 (Escherichia coli) (UniProt Q4GY26); assay: (§3) Inhibition of TEM-1 in penicillin-resistant Escherichia coli TG1 transfected with pBGS18 plasmid encoding replication origin and kanamycin resistance assessed as potentiation of ampicillin-induced antibacterial activity by measuring ampicillin MIC at 16 ug/mL in Mueller-Hinton broth by CLSI protocol based method (Rvb > 1024 ug/mL); method in brief: as §2
Escherichia coli [6] = assay: as §3, with “CTX-M2” for “TEM-1”, “beta-lactam-resistant” for “penicillin-resistant”; method in brief: as §2
Escherichia coli [7] = assay: (§4) Inhibition of CMY-2 in beta-lactam-resistant Escherichia coli TG1 transfected with pBGS18 plasmid encoding replication origin and kanamycin resistance assessed as potentiation of ceftazidime-induced antibacterial activity by measuring ceftazidime MIC at 16 ug/mL in Mueller-Hinton broth by CLSI protocol based method (reference value: 32 ug/mL); method in brief: as §2
Escherichia coli [8] = assay: as §4, with “DHA-1” for “CMY-2”; method in brief: as §2
[9] = Inhibition of carbapenem-resistant Acinetobacter baumannii ATCC 17978 OXA-24/40 expressed in Escherichia coli BL21 using nitrocefin as substrate measured after 15 mins by spectrophotometry analysis
[10] = system: Acinetobacter baumannii ATCC 17978; assay: Inhibition of carbapenem-resistant Acinetobacter baumannii ATCC 17978 OXA-24/40 expressed in Escherichia coli BL21 assessed as inactivation rate constant using nitrocefin as substrate measured after 15 mins by spectrophotometry analysis
[11] = system: Acinetobacter baumannii ATCC 17978; assay: Inhibition of Acinetobacter baumannii ATCC 17978 OXA-24/40 expressed in Escherichia coli BL21 assessed as ratio of Kinact/Ki using nitrocefin as substrate measured after 15 mins by spectrophotometry analysis
[12] = system: Acinetobacter baumannii ATCC 17978; assay: Inhibition of carbapenem-resistant Acinetobacter baumannii ATCC 17978 OXA-24/40 expressed in Escherichia coli BL21 assessed as ratio of Kinact/Ki using nitrocefin as substrate measured after 15 mins by spectrophotometry analysis relative to parent compound
[13] = system: Acinetobacter baumannii ATCC 17978; assay: Inhibition of carbapenem-resistant Acinetobacter baumannii ATCC 17978 OXA-24/40 expressed in Escherichia coli BL21 using nitrocefin as substrate measured after 15 mins by spectrophotometry analysis relative to parent compound
[14] = Drug metabolism assessed as centered band formation at 295 nm leading to conjugate imine intermediate formation at 25 degree C measured up to 2 mins for 15 mins in presence of sodium methoxide by UV-Vis spectroscopy
Method in brief: (§5)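 Methanolysis followed after adding 1 equivalent NaOMe (1 M in MeOH) at 25 °C over 15 min; UV-Vis spectra scanned 600–200 nm, 2.0 nm bandwidth, 1 cm cell, collected at 0.5, 1.0, 1.5 and 2.0 min; mixture afterwards checked by HPLC-MS.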

[15] = Drug metabolism assessed as decrease in centered band formation at 253 nm leading to -indolizine skeleton formation at 25 degree C measured up to 2 mins for 15 mins in presence of sodium methoxide by UV-Vis spectroscopy; method in brief: as §5
[16] = Drug metabolism assessed as decrease in centered band formation at 408 nm leading to -indolizine skeleton formation at 25 degree C measured up to 2 mins for 15 mins in presence of sodium methoxide by UV-Vis spectroscopy; method in brief: as §5
[17] = system: Acinetobacter baumannii ATCC 17978; assay: Binding affinity to OXA-24/40 in carbapenem-resistant Acinetobacter baumannii ATCC 17978 assessed as ezyme-compound adduct formation from loss of catechol group with increase in mass at 1:100 ezyme-compound ratio using nitrocefin as substrate at pH 7 and 25 degree C by MALDI-TOF MS analysis
Method in brief: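 OXA-24/40 (from a 0.9 mg mL-1 stock) was incubated with ligand at a 1:100 enzyme/inhibitor molar ratio in 50 mM Tris-HCl, 150 mM NaCl, 1 mM EDTA, pH 7.0, 25 °C, for 30 min. Activity was followed by nitrocefin hydrolysis at 482 nm. Samples were then washed and concentrated with 5 mM ammonium bicarbonate, freeze-dried, and analysed by MALDI-TOF for the covalent adduct mass shift, in triplicate.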

Escherichia coli [18] = assay: as §3, with “CTX-M2” for “TEM-1”, “beta-lactam-resistant” for “penicillin-resistant”, “measuring fold reduction in” for “measuring”, “relative to ampicillin MIC alone” for “(Rvb > 1024 ug/mL)”; method in brief: as §2
Acinetobacter baumannii = assay: Antibacterial activity against wild type carbapenem-susceptible Acinetobacter baumannii ATCC 17978 in Mueller-Hinton broth by CLSI protocol based method; format: functional
Method in brief: (§6)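 Broth microdilution MIC in Mueller-Hinton II broth following CLSI. Strains were grown in LB broth or on LB agar at 37 °C and stored at -80 °C in LB with 15% glycerol. MIC is the lowest concentration with no visible growth, given as the mean of three independent replicates.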

Klebsiella pneumoniae [19] = assay: Antibacterial activity against wild type beta-lactam-resistant Klebsiella pneumoniae in Mueller-Hinton broth by CLSI protocol based method; format: functional; method in brief: as §6
Escherichia coli [20] = assay: Antibacterial activity against wild type Escherichia coli TG1 in Mueller-Hinton broth by CLSI protocol based method; format: functional; method in brief: as §6

| SMILES | Activity (Klebsiella pneumoniae [1]) | MIC [2] [µg/mL] | MIC [3] [µg/mL] | MIC (Klebsiella pneumoniae [4]) [µg/mL] | MIC [5] [µg/mL] | MIC (Escherichia coli [6]) [µg/mL] | MIC (Escherichia coli [7]) [µg/mL] | MIC (Escherichia coli [8]) [µg/mL] | Ki [9] [nM] | Kinact [10] [ms-1] | Ratio [11] [M⁻¹ s⁻¹] | Ratio (Escherichia coli [18]) | further results |
| --- | --- | --- | --- | --- | --- | --- | --- | --- | --- | --- | --- | --- | --- |
| C[C@]1(COC(=O)Cc2ccc(O)c(O)c2)[C@H](C(=O)O)N2C(=O)/C(=C/c3cc4ccccc4cn3)[C@H]2S1(=O)=O | Active | 2 | 2 | 8 | 4 | 256 | 2 | 2 | – | – | – | – | – |
| C[C@]1(COC(=O)Cc2ccc(O)c(O)c2)[C@H](C(=O)O)N2C(=O)/C(=C/c3cc(Br)ccn3)[C@H]2S1(=O)=O | Active | 1 | 1 | 4 | 2 | 16 | < 0.25 | < 0.25 | 140 | 22 | 159000 | 64 | Ratio [12]: 1.6; Ratio Ki [13]: 2; Drug metabolism [14]: Metabolite detected; Drug metabolism [15]: Metabolite detected; Drug metabolism [16]: Metabolite detected; Activity [17]: Active |
| C[C@]1(COC(=O)Cc2ccc(O)c(O)c2)[C@H](C(=O)O)N2C(=O)/C(=C/c3ccccn3)[C@H]2S1(=O)=O | – | 0.5 | 0.5 | 4 | 2 | 16 | < 0.25 | < 0.25 | 234 | 22 | 98200 | 64 | – |
| NC(=O)[C@@H]1CC[C@@H]2CN1C(=O)N2OS(=O)(=O)[O-].[Na+] [AVIBACTAM SODIUM] | – | 4 | 16 | – | – | – | – | – | – | – | – | – | MIC (Acinetobacter baumannii): 0.5 µg/mL; MIC (Klebsiella pneumoniae [19]): 0.5 µg/mL; MIC (Escherichia coli [20]): 2 µg/mL |
| CC(C)(O/N=C(\C(=O)N[C@@H]1C(=O)N2C(C(=O)[O-])=C(C[n+]3ccccc3)CS[C@H]12)c1csc(N)n1)C(=O)O [CEFTAZIDIME] | – | – | – | – | – | – | – | – | – | – | – | – | MIC (Escherichia coli [20]): ≤ 0.25 µg/mL |
| C[C@]1(COC(=O)Cc2ccc(O)c(O)c2)[C@H](C(=O)O)N2C(=O)/C(=C/c3ccc(F)cn3)[C@H]2S1(=O)=O | Active | 1 | 1 | 4 | 2 | 32 | < 0.25 | < 0.25 | 495 | 25 | 48900 | – | Activity [17]: Active |
| C[C@@H](O)[C@H]1C(=O)N2C(C(=O)O)=C(SCCNC=N)C[C@H]12 [IMIPENEM ANHYDROUS] | – | – | – | – | – | – | – | – | – | – | – | – | MIC (Acinetobacter baumannii): 0.5 µg/mL (≈ 1.67 µM); MIC (Klebsiella pneumoniae [19]): 0.5 µg/mL (≈ 1.67 µM) |
| C[C@]1(COC(=O)Cc2ccc(O)c(O)c2)[C@H](C(=O)O)N2C(=O)/C(=C/c3nccc4ccsc34)[C@H]2S1(=O)=O | Active | 2 | 8 | 64 | 2 | 256 | < 0.25 | < 0.25 | 247 | 11 | 47600 | – | Activity [17]: Active |
| COc1ccnc(/C=C2/C(=O)N3[C@@H](C(=O)O)[C@](C)(COC(=O)Cc4ccc(O)c(O)c4)S(=O)(=O)[C@H]23)c1OC | Active | 4 | 8 | 64 | 2 | 256 | < 0.25 | < 0.25 | 276 | 24 | 83200 | – | – |
| O=C(NC1CCNCC1)[C@@H]1CC[C@@H]2CN1C(=O)N2OS(=O)(=O)O | – | 8 | 64 | 8 | 4 | 16 | < 0.25 | < 0.25 | – | – | – | 64 | – |
| Cn1cc(-c2ccnc(/C=C3/C(=O)N4[C@@H](C(=O)O)[C@](C)(COC(=O)Cc5ccc(O)c(O)c5)S(=O)(=O)[C@H]34)c2)cn1 | Active | 1 | 1 | 8 | 2 | 16 | < 0.25 | < 0.25 | 217 | 24 | 110000 | 64 | – |

— ChEMBL document CHEMBL4354868, “6-Arylmethylidene Penicillin-Based Sulfone Inhibitors for Repurposing Antibiotic Efficiency in Priority Pathogens” (J Med Chem, 2020)
